Published values from different studies.
Lines come from different studies, so protocols differ.
Target: Phosphatidylinositol 4,5-bisphosphate 3-kinase catalytic subunit delta isoform (PIK3CD, Homo sapiens, UniProt O00329)
Sequence (O00329 1-1044, as in one of the studies): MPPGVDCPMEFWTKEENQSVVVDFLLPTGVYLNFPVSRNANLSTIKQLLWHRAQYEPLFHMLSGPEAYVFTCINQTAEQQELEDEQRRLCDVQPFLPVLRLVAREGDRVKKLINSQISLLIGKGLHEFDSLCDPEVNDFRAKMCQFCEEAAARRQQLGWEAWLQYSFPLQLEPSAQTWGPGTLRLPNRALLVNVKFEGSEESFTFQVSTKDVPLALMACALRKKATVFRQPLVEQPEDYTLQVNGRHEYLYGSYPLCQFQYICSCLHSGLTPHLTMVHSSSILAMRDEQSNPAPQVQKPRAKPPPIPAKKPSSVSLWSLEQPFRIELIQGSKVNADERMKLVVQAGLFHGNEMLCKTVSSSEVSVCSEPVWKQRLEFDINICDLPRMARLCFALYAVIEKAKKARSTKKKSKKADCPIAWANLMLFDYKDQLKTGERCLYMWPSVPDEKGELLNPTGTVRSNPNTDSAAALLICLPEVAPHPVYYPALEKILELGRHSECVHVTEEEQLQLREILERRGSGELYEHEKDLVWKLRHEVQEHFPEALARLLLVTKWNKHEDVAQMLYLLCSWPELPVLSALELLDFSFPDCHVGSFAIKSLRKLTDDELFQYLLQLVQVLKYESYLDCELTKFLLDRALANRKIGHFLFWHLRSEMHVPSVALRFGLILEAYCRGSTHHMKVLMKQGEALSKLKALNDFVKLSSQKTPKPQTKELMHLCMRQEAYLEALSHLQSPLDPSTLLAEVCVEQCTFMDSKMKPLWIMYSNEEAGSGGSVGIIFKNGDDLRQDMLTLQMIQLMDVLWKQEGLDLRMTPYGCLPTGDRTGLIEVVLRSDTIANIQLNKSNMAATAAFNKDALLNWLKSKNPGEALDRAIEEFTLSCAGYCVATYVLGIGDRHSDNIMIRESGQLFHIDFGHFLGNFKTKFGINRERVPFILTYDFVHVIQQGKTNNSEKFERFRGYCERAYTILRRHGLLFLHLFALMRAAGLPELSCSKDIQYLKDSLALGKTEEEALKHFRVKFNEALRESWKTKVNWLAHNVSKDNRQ

Cc1nc(N2CC[C@@H](O)C2)ncc1-c1cc(C(F)(F)F)cc2[nH]ncc12  remaining binding (cell-free assay; competition with immobilised ligand; 1 µM): 72%
O=C(c1ccc(Nc2ncc(Cl)c(-c3ccc(Cl)s3)n2)cc1)N1CCC(N2CCCC2)CC1  remaining binding (binding; competition with immobilised ligand; 1 µM): 100%
c1cnn2ncc(-c3ccnc(N4CCC45COC5)n3)c2c1  remaining binding (binding; 1 µM): 69%
COc1cnc(Nc2cccc(S(N)(=O)=O)c2)nc1N1CCN(c2ccccc2)C(=O)C1  remaining binding (binding; competition with immobilised ligand; 1 µM): 47%
COc1ccnn2ncc(-c3ccnc(N(C)C)n3)c12  remaining binding (binding; 1 µM): 68%
C=CC(=O)N1CCC(C(=O)NCC(=O)N2CCN(c3nc(-c4cnc(N)nc4C(F)F)nc(N4CCOCC4)n3)CC2)CC1  remaining binding (binding; competition with immobilised ligand; 1 µM): 19%
O=C(NCCCN1CCOCC1)c1ccc(Nc2nccc(-c3cc4ccccc4s3)n2)cc1  remaining binding (binding; competition with immobilised ligand; 1 µM): 56%
O=C1NC(c2ccccn2)Sc2ccccc21 (centres unmarked)  remaining binding (cell-free assay; competition with immobilised ligand; 1 µM): 51%
N[C@H]1CCN(c2nccc(-c3cnn4ncccc34)n2)C1  remaining binding (binding; 1 µM): 100%
CSc1cccnc1N1CCN(Cc2nc3ccccc3[nH]2)CC1  remaining binding (cell-free assay; competition with immobilised ligand; 1 µM): 100%
CC1CCCN1c1nccc(-c2cnn3ncccc23)n1 (centres unmarked)  remaining binding (binding; 1 µM): 100%
CCN1CCN(Cc2ccc(C(=O)Nc3ccc(C)c(Oc4ccc5c(c4)CC(=O)N5)c3)cc2C(F)(F)F)CC1  remaining binding (binding; competition with immobilised ligand; 1 µM): 100%
COc1ncc2cc3ccccc3nc2c1C#N  remaining binding (cell-free assay; competition with immobilised ligand; 5 µM): 98%
C[C@H]1CCN(c2nccc(-c3cnn4ncccc34)n2)C1  remaining binding (binding; 1 µM): 100%
CC1=C(C#N)[C@@H](c2ccc3[nH]nc(C)c3c2)C(C#N)=C(c2ccc(Cl)cc2)N1  remaining binding (cell-free assay; competition with immobilised ligand; 1 µM): 100%
Cc1cnc(Nc2ccc(C(=O)N3CCC(N4CCCC4)CC3)cc2)nc1-c1cc2ccccc2s1  remaining binding (binding; competition with immobilised ligand; 1 µM): 90%
CNC(=O)Nc1ccc2c(c1)[C@@]1(CC2)OC(=O)N(CC(=O)N(Cc2ccc(F)cc2)[C@@H](C)C(F)(F)F)C1=O  remaining binding (cell-free assay; competition with immobilised ligand; 1 µM): 100%
Cc1cnn2ncc(-c3ccnc(N(C)C)n3)c2c1  remaining binding (binding; 1 µM): 100%
CCOCCn1cc(C(=O)Nc2ccc(-n3nc(-c4cccnc4)cc3C(F)(F)F)cn2)ccc1=O  remaining binding (cell-free assay; competition with immobilised ligand; 1 µM): 100%
O=C(Nc1c[nH]nc1C(=O)NC1CCNCC1)c1cc(F)cc(F)c1  remaining binding (binding; competition with immobilised ligand; 1 µM): 100%
